According to ChEMBL document CHEMBL4190366, “Discovery and synthesis of novel Wogonin derivatives with potent antitumor activity in vitro” (Eur J Med Chem, 2017):
Active and inactive are the calls of the source. The calls are words filed in the database; no cut-off is given here.

Tests used:
A549 [1] = assay: Cytotoxicity in human A549 cells assessed as reduction in cell viability incubated for 72 hrs by MTT assay; conditions: A549, 72 h
HepG2 [2] = assay: Cytotoxicity in human HepG2 cells assessed as reduction in cell viability incubated for 72 hrs by MTT assay; assay type: functional, cell-based; conditions: for IC50: HepG2, 72 h
Method in brief: (§1)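 Cells pre-incubated 24 h at 37 °C, 5% CO2, then exposed to a range of compound concentrations for 72 h. Viability read as mitochondrial MTT-to-formazan conversion, absorbance at 570 nm.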

B16 = assay: Cytotoxicity in mouse B16 cells assessed as reduction in cell viability incubated for 72 hrs by MTT assay; assay type: functional, cell-based; conditions: for IC50: B16, 72 h; method in brief: as §1
MCF7 = assay: Cytotoxicity in human MCF7 cells assessed as reduction in cell viability incubated for 72 hrs by MTT assay; assay type: functional, cell-based; conditions: for IC50: MCF7, 72 h; method in brief: as §1
[3] = Selectivity index, ratio of IC50 for human LO2 cells to IC50 for human HeLa cells; assay type: toxicity; conditions: LO2 cells versus HeLa cells, read-out: Ratio IC50
Method in brief: (§2)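 Selectivity ratio is L02 IC50 divided by cancer-cell IC50, each taken from the MTT viability assay.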

HepG2 [4] = assay: Induction of apoptosis in human HepG2 cells assessed as apoptosis level at 6 uM incubated for 24 hrs by FITC-labelled Annexin V/PI staining based flow cytometry (reference value: 2.6%); assay type: functional
Method in brief: (§3)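 HepG2 treated 24 h with 2, 4 or 6 µM; 0.1% DMSO vehicle control. Stained with FITC-Annexin V/PI and analysed by flow cytometry 10-15 min after staining. Annexin V+/PI- counted as early/median apoptotic, Annexin V+/PI+ as late apoptotic.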

[5] = Selectivity index, ratio of IC50 for human LO2 cells to IC50 for human LNCAP cells; assay type: toxicity; conditions: LO2 cells versus LNCAP cells, read-out: Ratio IC50; method in brief: as §2
[6] = Selectivity index, ratio of IC50 for human LO2 cells to IC50 for mouse B16 cells; assay type: toxicity; conditions: LO2 cells versus B16 cells, read-out: Ratio IC50; method in brief: as §2
HepG2 [7] = assay: Ratio of cytotoxicity in human HepG2 cells at 1 uM in presence of 5 mM NAC incubated for 48 hrs by MTT assay to cytotoxicity in human HepG2 cells at 1 uM in absence of 5 mM NAC incubated for 48 hrs by MTT assay; assay type: functional
Method in brief: (§4)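 HepG2 cells incubated 48 h with compound at 1, 5 or 10 µM, with or without 5 mM N-acetylcysteine. Ratio is cell viability with NAC divided by viability with compound alone at the same concentration.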

HepG2 [8] = assay: Induction of apoptosis in human HepG2 cells assessed as apoptosis level at 2 to 4 uM incubated for 24 hrs by FITC-labelled Annexin V/PI staining based flow cytometry; assay type: functional, cell-based; method in brief: as §3
LNCaP = assay: Cytotoxicity in human LNCAP cells assessed as reduction in cell viability incubated for 72 hrs by MTT assay; assay type: functional, cell-based; method in brief: as §1
[9] = Selectivity index, ratio of IC50 for human LO2 cells to IC50 for human HepG2 cells; assay type: toxicity; conditions: LO2 cells versus HepG2 cells, read-out: Ratio IC50; method in brief: as §2
HepG2 [10] = assay: Ratio of cytotoxicity in human HepG2 cells at 5 uM in presence of 5 mM NAC incubated for 48 hrs by MTT assay to cytotoxicity in human HepG2 cells at 5 uM in absence of 5 mM NAC incubated for 48 hrs by MTT assay; assay type: functional; method in brief: as §4
L02 [11] = assay: Cytotoxicity in human LO2 cells assessed as reduction in cell viability at 30 uM incubated for 48 hrs by MTT assay; assay type: cell-based; conditions: l02, 48 h
Method in brief: (§5)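 Normal hepatic L02 cells incubated with compound for 48 h. Cell viability measured across a concentration series.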

[12] = biological target: Cyclin-dependent kinase 2 (Homo sapiens, UniProt P24941); assay: Inhibition of CDK2 (unknown origin)
Method in brief: (§6)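 Kinase profiling run as a contract service, with ATP at the Km of each kinase.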

HeLa = assay: Cytotoxicity in human HeLa cells assessed as reduction in cell viability incubated for 72 hrs by MTT assay; assay type: functional, cell-based; method in brief: as §1
HepG2 [13] = assay: Induction of ROS generation in human HepG2 cells at 2 to 6 uM incubated for 24 hrs by DCFH-DA staining based flow cytometry; assay type: functional, cell-based
Method in brief: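 HepG2 seeded at 6×10^4 cells/well and grown 24 h, then treated 24 h with 2, 4 or 6 µM. Washed with PBS and serum-free medium, loaded with serum-free DCFH-DA 30 min at 37 °C, washed twice cold. Fluorescence read by flow cytometry at 488/525 nm. Mean ± SEM, n = 3.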

[14] = biological target: Hepatocyte growth factor receptor (Homo sapiens, UniProt P08581); assay: Inhibition of c-Met (unknown origin); method in brief: as §6
Hepatocyte growth factor receptor, sequence (P08581 whole entry): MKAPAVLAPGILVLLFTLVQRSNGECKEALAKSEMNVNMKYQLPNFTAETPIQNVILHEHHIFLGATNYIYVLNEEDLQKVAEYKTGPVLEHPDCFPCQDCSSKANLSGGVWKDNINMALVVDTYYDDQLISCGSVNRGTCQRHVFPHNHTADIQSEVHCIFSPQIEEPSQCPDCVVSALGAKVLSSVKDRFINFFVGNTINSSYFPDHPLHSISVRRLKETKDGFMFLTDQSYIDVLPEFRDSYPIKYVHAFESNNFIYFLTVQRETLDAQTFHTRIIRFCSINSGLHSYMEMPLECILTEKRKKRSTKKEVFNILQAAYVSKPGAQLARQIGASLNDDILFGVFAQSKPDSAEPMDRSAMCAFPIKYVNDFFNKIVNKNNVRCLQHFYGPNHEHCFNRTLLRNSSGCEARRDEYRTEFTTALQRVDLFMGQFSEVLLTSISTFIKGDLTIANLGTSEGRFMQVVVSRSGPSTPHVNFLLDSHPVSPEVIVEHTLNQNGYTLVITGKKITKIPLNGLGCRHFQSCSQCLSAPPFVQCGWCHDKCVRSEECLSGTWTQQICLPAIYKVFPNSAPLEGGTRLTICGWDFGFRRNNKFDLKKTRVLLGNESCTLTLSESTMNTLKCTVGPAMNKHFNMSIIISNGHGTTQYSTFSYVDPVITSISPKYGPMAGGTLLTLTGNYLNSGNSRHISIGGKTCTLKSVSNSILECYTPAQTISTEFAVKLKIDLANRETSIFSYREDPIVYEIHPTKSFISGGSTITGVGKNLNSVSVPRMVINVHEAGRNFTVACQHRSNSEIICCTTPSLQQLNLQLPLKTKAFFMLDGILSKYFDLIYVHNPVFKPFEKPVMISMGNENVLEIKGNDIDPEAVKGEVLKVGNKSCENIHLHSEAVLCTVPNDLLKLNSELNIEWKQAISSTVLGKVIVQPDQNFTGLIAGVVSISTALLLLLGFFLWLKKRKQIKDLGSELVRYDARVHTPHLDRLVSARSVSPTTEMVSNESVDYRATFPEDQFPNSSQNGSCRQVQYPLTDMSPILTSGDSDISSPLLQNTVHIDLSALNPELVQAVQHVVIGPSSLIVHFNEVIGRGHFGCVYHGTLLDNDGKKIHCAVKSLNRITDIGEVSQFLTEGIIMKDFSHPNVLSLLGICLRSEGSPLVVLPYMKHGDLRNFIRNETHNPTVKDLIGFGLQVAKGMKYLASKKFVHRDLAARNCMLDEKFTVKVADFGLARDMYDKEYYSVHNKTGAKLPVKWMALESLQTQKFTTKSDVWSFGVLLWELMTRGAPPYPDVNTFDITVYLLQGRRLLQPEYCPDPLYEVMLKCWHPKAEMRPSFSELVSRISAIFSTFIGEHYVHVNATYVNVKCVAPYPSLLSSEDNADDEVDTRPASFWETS

HepG2 [15] = assay: Ratio of cytotoxicity in human HepG2 cells at 10 uM in presence of 5 mM NAC incubated for 48 hrs by MTT assay to cytotoxicity in human HepG2 cells at 10 uM in absence of 5 mM NAC incubated for 48 hrs by MTT assay; assay type: functional; method in brief: as §4
[16] = Selectivity index, ratio of IC50 for human LO2 cells to IC50 for human MCF7 cells; assay type: toxicity; conditions: LO2 cells versus MCF7 cells, read-out: Ratio IC50; method in brief: as §2
[17] = Selectivity index, ratio of IC50 for human LO2 cells to IC50 for human A549 cells; assay type: toxicity; conditions: LO2 cells versus A549 cells, read-out: Ratio IC50; method in brief: as §2
HepG2 [18] = assay: Induction of apoptosis in human HepG2 cells assessed as apoptosis level incubated for 24 hrs by FITC-labelled Annexin V/PI staining based flow cytometry; assay type: functional, cell-based; method in brief: as §3
L02 [19] = assay: Cytotoxicity in human LO2 cells assessed as reduction in cell viability at 15 uM incubated for 48 hrs by MTT assay; assay type: cell-based; conditions: l02, 48 h; method in brief: as §5
A549 [20] = assay: Cytotoxicity in human A549 cells assessed as reduction in cell viability incubated for 72 hrs by MTT assay
[21] = biological target: Cyclin-dependent kinase 9 (Homo sapiens, UniProt P50750); assay: Inhibition of CDK9 (unknown origin); method in brief: as §6
Cyclin-dependent kinase 9, sequence (P50750 whole entry): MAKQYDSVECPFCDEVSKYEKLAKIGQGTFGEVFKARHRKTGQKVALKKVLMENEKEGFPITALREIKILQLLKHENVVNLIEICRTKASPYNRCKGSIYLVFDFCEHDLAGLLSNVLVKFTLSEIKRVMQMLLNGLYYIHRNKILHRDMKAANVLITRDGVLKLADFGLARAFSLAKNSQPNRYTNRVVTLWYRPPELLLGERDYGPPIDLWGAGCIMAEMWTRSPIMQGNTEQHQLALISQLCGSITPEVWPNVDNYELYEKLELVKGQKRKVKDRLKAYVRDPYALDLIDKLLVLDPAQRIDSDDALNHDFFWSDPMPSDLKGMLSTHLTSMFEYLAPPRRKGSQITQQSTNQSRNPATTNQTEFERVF

## COc1c(OCCCCN2CCN(C)CC2)cc(O)c2c(=O)cc(-c3ccc(F)cc3)oc12
A549 [1]
  IC50: 2.22 µM
HepG2 [2]
  IC50: 2.81 µM
B16
  IC50: 4.32 µM
MCF7
  IC50: 3.86 µM

## CN1CCN(CCCOc2c(OCc3ccccc3)cc(O)c3c(=O)cc(-c4ccccc4)oc23)CC1
A549 [1]
  IC50: 3.94 µM
HepG2 [2]
  IC50: 3.11 µM
B16
  IC50: 3.76 µM
MCF7
  IC50: 1.02 µM

## COc1c(OCCCCN2CCN(C)CC2)cc(O)c2c(=O)cc(-c3cccc(F)c3)oc12
A549 [1]
  IC50: 2.09 µM
HepG2 [2]
  IC50: 2.58 µM
B16
  IC50: 4.52 µM
MCF7
  IC50: 2.89 µM

## O=c1cc(-c2ccccc2)oc2c(OCCCN3CCCC3)c(OCc3ccccc3)cc(O)c12
A549 [1]
  IC50: 4.72 µM
HepG2 [2]
  IC50: 2.66 µM
B16
  IC50: 7.98 µM
MCF7
  IC50: 2.23 µM

## COc1c(OCCCCN2CCN(C)CC2)cc(O)c2c(=O)cc(-c3ccc([N+](=O)[O-])cc3)oc12
A549 [1]
  IC50: 3.21 µM
HepG2 [2]
  IC50: 2.62 µM
B16
  IC50: 2.89 µM
MCF7
  IC50: 4.09 µM

## CN1CCN(CCCCOc2c(OCc3ccc(C#N)cc3)cc(O)c3c(=O)cc(-c4ccccc4)oc23)CC1
[3]
  selectivity ratio: 4.3 to 27
HepG2 [4]
  Activity: 30.7%
[5]
  selectivity ratio: 4.3 to 27
A549 [1]
  IC50: 2.14 µM
[6]
  selectivity ratio: 4.3 to 27
HepG2 [7]
  Ratio: 2.7
HepG2 [2]
  Activity: Dose-dependent effect
  IC50: 0.59 µM
HepG2 [8]
  Activity: inactive
LNCaP
  Activity: Dose-dependent effect
  IC50: 1.72 µM
[9]
  selectivity ratio: 27
HepG2 [10]
  Ratio: 5.5
L02 [11]
  Activity: Toxic
[12]
  IC50: 6.7 µM
HeLa
  Activity: Dose-dependent effect
  IC50: 2.65 µM
HepG2 [13]
  Activity: Dose-dependent effect
B16
  Activity: Dose-dependent effect
  IC50: 3.7 µM
[14]
  IC50: 35 µM
HepG2 [15]
  Ratio: 7
[16]
  selectivity ratio: 4.3 to 27
[17]
  selectivity ratio: 4.3 to 27
HepG2 [18]
  Activity: Dose-dependent effect
L02 [19]
  Activity: Non-Toxic
MCF7
  Activity: Dose-dependent effect
  IC50: 2.42 µM
A549 [20]
  Activity: Dose-dependent effect
[21]
  IC50: 0.87 µM

## O=c1cc(-c2ccccc2)oc2c(OCCCN3CCOCC3)c(OCc3ccccc3)cc(O)c12
A549 [1]
  IC50: 8.91 µM
HepG2 [2]
  IC50: 2.43 µM
B16
  IC50: 10 µM
MCF7
  IC50: 8.72 µM

## CCN(CC)CCCCOc1c(OCc2ccccc2)cc(O)c2c(=O)cc(-c3ccccc3)oc12
A549 [1]
  IC50: 3.91 µM
HepG2 [2]
  IC50: 1.65 µM
B16
  IC50: 4.88 µM
MCF7
  IC50: 1.92 µM

## O=c1cc(-c2ccccc2)oc2c(OCCCN(CCO)CCO)c(OCc3ccccc3)cc(O)c12
A549 [1]
  IC50: 3.15 µM
HepG2 [2]
  IC50: 3.55 µM
B16
  IC50: 6.89 µM
MCF7
  IC50: 4.23 µM

## CCN(CC)CCCOc1c(OCc2ccccc2)cc(O)c2c(=O)cc(-c3ccccc3)oc12
A549 [1]
  IC50: 3.62 µM
HepG2 [2]
  IC50: 3.01 µM
B16
  IC50: 4.9 µM
MCF7
  IC50: 3.21 µM

## COc1c(OCCCCN2CCN(C)CC2)cc(O)c2c(=O)cc(-c3ccc(C(F)(F)F)cc3)oc12
A549 [1]
  IC50: 2.89 µM
HepG2 [2]
  IC50: 2.4 µM
B16
  IC50: 4.99 µM
MCF7
  IC50: 2.98 µM

## Cc1ccc(COc2cc(O)c3c(=O)cc(-c4ccccc4)oc3c2OCCCCN2CCN(C)CC2)cc1
A549 [1]
  IC50: 3.2 µM
HepG2 [2]
  IC50: 5.09 µM
B16
  IC50: 3.29 µM
MCF7
  IC50: 2.22 µM

## CN1CCN(CCCCOc2c(OCc3ccco3)cc(O)c3c(=O)cc(-c4ccccc4)oc23)CC1
A549 [1]
  IC50: 3.6 µM
HepG2 [2]
  IC50: 4.11 µM
B16
  IC50: 3.53 µM
MCF7
  IC50: 2.77 µM

## COc1c(OCCCCN2CCN(C)CC2)cc(O)c2c(=O)cc(-c3ccc(Br)cc3)oc12
A549 [1]
  IC50: 2.13 µM
HepG2 [2]
  IC50: 2.32 µM
B16
  IC50: 4.33 µM
MCF7
  IC50: 3.21 µM

## COc1c(OCCCCN2CCN(C)CC2)cc(O)c2c(=O)cc(-c3ccc(F)cc3Br)oc12
A549 [1]
  IC50: 2.98 µM
HepG2 [2]
  IC50: 2.13 µM
B16
  IC50: 3.44 µM
MCF7
  IC50: 3.09 µM

## O=c1cc(-c2ccccc2)oc2c(OCCCCN3CCCC3)c(OCc3ccccc3)cc(O)c12
A549 [1]
  IC50: 1.1 µM
HepG2 [2]
  IC50: 4.66 µM
B16
  IC50: 3.21 µM
MCF7
  IC50: 1.89 µM
